For 1 molecule, inhibition, IC50 and Activity results are on record in ChEMBL document CHEMBL5661979, “Pharmacological inhibition of BMK1 suppresses tumor growth through promyelocytic leukemia protein” (Cancer Cell, 2010).

The structures appear in SMILES notation. Some results are limits rather than exact numbers.

Series [1] in a line: Inhibition of HGK/MINK/TNIK in human HeLa cells lysate at 2 uM pre incubated for 15 mins followed by ATP acyl phosphate probe addition and measured after 10 mins by LC-MS/MS analysis relative to control. Particulars: 25 min, condition cancer.
Series [2] can be described thus: Inhibition of SRPK1/2 in human HeLa cells lysate pre incubated for 15 mins followed by ADP acyl phosphate probe addition and measured after 10 mins by LC-MS/MS analysis. The class given is subcellular.
The target in series [3] is T1, Dual specificity mitogen-activated protein kinase kinase 5 (Homo sapiens) (UniProt Q13163).
T1 sequence (whole entry): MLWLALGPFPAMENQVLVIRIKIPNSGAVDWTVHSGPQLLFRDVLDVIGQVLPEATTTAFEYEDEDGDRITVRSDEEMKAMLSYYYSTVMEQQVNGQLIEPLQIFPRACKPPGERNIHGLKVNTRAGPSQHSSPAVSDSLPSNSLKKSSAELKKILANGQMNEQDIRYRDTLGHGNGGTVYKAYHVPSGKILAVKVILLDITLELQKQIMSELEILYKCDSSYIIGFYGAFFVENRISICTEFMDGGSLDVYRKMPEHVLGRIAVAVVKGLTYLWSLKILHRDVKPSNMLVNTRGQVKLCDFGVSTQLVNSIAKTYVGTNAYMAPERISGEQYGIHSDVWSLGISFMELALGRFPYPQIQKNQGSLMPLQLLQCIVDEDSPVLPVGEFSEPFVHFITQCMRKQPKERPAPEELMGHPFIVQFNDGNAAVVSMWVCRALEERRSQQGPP
The series can be described thus: Inhibition of MAP2K5 in human HeLa cells lysate at 2 uM pre incubated for 15 mins followed by ADP acyl phosphate probe addition and measured after 10 mins by LC-MS/MS analysis relative to control. In kind it is subcellular. The following applies: time 25.0 min.

For series [4], the target named is T2, Mitogen-activated protein kinase kinase kinase kinase 2 (Homo sapiens) (UniProt Q12851).
T2 sequence (whole entry): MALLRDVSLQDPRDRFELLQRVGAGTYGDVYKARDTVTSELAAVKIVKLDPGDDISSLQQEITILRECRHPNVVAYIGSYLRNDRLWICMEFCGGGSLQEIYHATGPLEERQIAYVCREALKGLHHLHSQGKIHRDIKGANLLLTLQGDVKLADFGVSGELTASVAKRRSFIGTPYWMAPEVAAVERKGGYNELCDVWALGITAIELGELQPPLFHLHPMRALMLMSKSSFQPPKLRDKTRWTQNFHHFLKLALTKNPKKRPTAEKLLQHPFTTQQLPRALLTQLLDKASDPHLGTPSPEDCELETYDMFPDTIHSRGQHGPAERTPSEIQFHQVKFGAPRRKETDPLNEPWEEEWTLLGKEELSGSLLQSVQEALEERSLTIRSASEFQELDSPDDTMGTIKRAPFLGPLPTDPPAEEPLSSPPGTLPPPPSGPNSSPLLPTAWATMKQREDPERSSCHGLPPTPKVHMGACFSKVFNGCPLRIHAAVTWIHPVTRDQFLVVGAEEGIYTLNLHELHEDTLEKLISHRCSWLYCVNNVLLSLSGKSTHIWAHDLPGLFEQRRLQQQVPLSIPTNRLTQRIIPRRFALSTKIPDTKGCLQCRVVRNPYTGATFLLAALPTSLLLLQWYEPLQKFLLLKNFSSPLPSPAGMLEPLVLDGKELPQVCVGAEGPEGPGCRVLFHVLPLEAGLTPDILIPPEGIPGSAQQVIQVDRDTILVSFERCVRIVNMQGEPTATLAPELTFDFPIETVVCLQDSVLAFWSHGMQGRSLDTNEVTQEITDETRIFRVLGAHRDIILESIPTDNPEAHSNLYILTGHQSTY
The series can be described thus: Inhibition of GCK in human HeLa cells lysate at 50 uM pre incubated for 15 mins followed by ADP acyl phosphate probe addition and measured after 10 mins by LC-MS/MS analysis relative to control. In kind it is subcellular. Particulars: time 25.0 min.

In series [5] the target is Phosphatidylinositol 5-phosphate 4-kinase type-2 gamma (Homo sapiens, UniProt Q8TBX8). The series can be described thus: Inhibition of PIP5K2C in human HeLa cells lysate pre incubated for 15 mins followed by ATP acyl phosphate probe addition and measured after 10 mins by LC-MS/MS analysis. The class given is subcellular.
Series [6] concerns the target T3, Dual specificity mitogen-activated protein kinase kinase 6 (Homo sapiens) (UniProt P52564).
T3 sequence (whole entry): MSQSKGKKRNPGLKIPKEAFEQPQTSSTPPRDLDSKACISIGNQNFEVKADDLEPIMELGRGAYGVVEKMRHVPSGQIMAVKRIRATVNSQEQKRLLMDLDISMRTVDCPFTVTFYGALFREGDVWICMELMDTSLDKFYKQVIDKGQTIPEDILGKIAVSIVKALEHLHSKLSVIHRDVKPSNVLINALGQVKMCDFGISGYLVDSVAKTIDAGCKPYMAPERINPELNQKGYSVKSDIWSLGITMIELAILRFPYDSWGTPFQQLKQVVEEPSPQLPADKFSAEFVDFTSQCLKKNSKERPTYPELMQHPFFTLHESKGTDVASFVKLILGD
The series can be described thus: Inhibition of MAP2K6 in human HeLa cells lysate at 2 uM pre incubated for 15 mins followed by ADP acyl phosphate probe addition and measured after 10 mins by LC-MS/MS analysis relative to control. The following applies: time 25.0 min. In kind it is subcellular.

Series [7] is described as follows: Toxicity in C57Bl/6 mouse assessed as effect on albumin level at 50 mg/kg, ip for 14 days (reference value: 3 g/dl). In kind it is organism-based. The following applies: in vivo, 336 h, time 14 day.
Series [8] has as its target Cyclin-dependent kinase 2 (Homo sapiens, UniProt P24941). The series can be described thus: Inhibition of CDK2 K1 site in human HeLa cells lysate at 10 uM pre incubated for 15 mins followed by ATP acyl phosphate probe addition and measured after 10 mins by LC-MS/MS analysis relative to control. In kind it is subcellular. The following applies: time 25.0 min. In short, it runs like this: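 KiNativ profiling in HeLa lysate (5 mg/mL total protein). Lysate incubated 15 min with inhibitor at 50, 10, 2, 0.8 or 0 μM. ATP or ADP acylphosphate probe then added (5 μM final) and reacted 10 min. Reaction stopped with urea and analysed by targeted MS, using up to four fragment ions per kinase peptide-probe conjugate. % inhibition taken against untreated lysate. Run in duplicate.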

The next series concerns the target Wee1-like protein kinase (Homo sapiens, UniProt P30291). The series can be described thus: Inhibition of Wee1 in human HeLa cells lysate pre incubated for 15 mins followed by ATP acyl phosphate probe addition and measured after 10 mins by LC-MS/MS analysis. In kind it is subcellular.

Sequence of Phosphatidylinositol 5-phosphate 4-kinase type-2 gamma (Q8TBX8 whole entry): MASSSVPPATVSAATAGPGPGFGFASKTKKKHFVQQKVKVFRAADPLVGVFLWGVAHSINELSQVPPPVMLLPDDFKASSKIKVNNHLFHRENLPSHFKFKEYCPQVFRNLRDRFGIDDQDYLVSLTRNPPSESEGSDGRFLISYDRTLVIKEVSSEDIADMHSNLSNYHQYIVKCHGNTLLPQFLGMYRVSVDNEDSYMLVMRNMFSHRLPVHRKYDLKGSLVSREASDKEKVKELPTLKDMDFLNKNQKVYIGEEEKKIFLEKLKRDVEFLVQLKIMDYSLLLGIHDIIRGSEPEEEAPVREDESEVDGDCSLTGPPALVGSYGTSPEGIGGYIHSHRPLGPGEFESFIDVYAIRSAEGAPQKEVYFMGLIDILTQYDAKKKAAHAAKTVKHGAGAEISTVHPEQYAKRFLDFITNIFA
Sequence of Wee1-like protein kinase (P30291 whole entry): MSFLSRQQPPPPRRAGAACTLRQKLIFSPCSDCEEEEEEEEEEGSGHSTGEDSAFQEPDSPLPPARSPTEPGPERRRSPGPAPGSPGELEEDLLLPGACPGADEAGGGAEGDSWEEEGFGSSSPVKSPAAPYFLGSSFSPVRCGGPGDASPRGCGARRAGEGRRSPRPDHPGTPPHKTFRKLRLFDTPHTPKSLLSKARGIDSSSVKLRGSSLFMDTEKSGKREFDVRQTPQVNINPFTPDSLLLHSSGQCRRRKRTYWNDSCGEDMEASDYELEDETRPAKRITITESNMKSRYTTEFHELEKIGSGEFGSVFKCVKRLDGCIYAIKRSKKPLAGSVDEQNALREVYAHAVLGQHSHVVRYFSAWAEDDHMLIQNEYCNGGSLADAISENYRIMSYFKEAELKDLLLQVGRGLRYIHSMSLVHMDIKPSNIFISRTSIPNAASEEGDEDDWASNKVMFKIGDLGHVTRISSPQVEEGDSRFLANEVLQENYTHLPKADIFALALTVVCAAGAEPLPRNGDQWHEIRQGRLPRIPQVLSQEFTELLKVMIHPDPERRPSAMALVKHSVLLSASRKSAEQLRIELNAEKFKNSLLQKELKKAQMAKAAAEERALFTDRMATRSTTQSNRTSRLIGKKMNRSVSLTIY

For `CCOc1cc(N2CCC(O)CC2)ccc1Nc1ncc2c(n1)N(C)c1ccccc1C(=O)N2C`, in [1], the inhibition (usually the change of the read-out against control, counted positive when it falls) at 2 µM is -5.2%. For the same molecule, the IC50 (in series [2]; in series [5]; against Wee1-like protein kinase) was greater than 50 µM throughout. Also, the inhibition in [3] was 19.1%; in series [4], 34.5%; in series [6], 6.7%; in series [8], -9.1%. For the same molecule, the Activity in series [7] is 3.3 g/dL.
